Assays:
[1] = tested on: Mucor; test: Antifungal activity against Mucor species; type: functional
[2] = tested on: Cryptococcus neoformans; test: Antifungal activity against Cryptococcus neoformans; type: functional
[3] = tested on: Trichophyton rubrum; test: Antifungal activity against Trichophyton rubrum; type: functional
[4] = tested on: Candida tropicalis; test: Antifungal activity against Candida tropicalis; type: functional
[5] = tested on: Candida albicans; test: Antifungal activity against Candida albicans; type: functional
[6] = tested on: Phialophora verrucosa; test: Antifungal activity against Phialophora verrucosa; type: functional
[7] = tested on: Staphylococcus haemolyticus; test: Antibacterial against Staphylococcus hemolyticus; type: functional
[8] = tested on: Microsporum canis; test: Antifungal activity against Microsporum canis; type: functional
[9] = tested on: Sporothrix schenckii; test: Antifungal activity against Sporothrix schenck ii; type: functional
[10] = Ratio of animals cured to that of animals infected, tested in vivo for antifungal activity against cutaneous candidosis in guinea pig; 1/2; type: functional
[11] = Ratio of animals cured to that of animals infected, tested in vivo for antifungal activity against vaginal candidosis in rat; 0/2; type: functional
Outline: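 Rat experimental vaginal candidosis. Compounds were given orally as a suspension in polyethylene glycol 200 at 10 mg/kg/day for 14 consecutive days.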

[12] = tested on: Aspergillus fumigatus; test: Antifungal activity against Aspergillus fumigatus; type: functional
[13] = tested on: Streptococcus pyogenes; test: Antibacterial activity against Streptococcus pyogenes; type: functional
[14] = tested on: Erysipelothrix rhusiopathiae; test: Antibacterial activity against Erysipelothrix insidiosa; type: functional
[15] = tested on: Trichophyton benhamiae; test: Antifungal activity against Trichophyton mentagrophytes; type: functional, trychophyton mentagrophytes
[16] = tested on: Saprolegnia; test: Antifungal activity against Saprolegnia species; type: functional
[17] = Ratio of animals cured to that of animals […], Tested in vivo for antifungal activity against vaginal candidosis in rat; 0/2; type: functional
[18] = tested on: Phialophora verrucosa; test: compound was tested for antifungal activity against Phialophora verrucosa; type: functional
[19] = Ratio of animals cured to that of animals infected, tested in vivo for antifungal activity against cutaneous candidosis in guinea pig; 0/2; type: functional
[20] = Ratio of animals cured to that of animals infected, tested in vivo for antifungal activity against vaginal candidosis in rat; 2/4
[21] = Ratio of animals cured to that of animals […], Tested in vivo for antifungal activity against vaginal candidosis in rat; 0/6; type: functional
[22] = Ratio of animals cured to that of animals infected, tested in vivo for antifungal activity against cutaneous candidosis in guinea pig; 4/13; type: functional

Compound	Inhibition [1] [µg/mL]	Inhibition [2] [µg/mL]	Inhibition [3] [µg/mL]	Inhibition [4] [µg/mL]	Inhibition [5] [µg/mL]	Inhibition [6] [µg/mL]	Inhibition [7] [µg/mL]	Inhibition [8] [µg/mL]	Inhibition [9] [µg/mL]	Ratio [10]	Inhibition [12] [µg/mL]	Inhibition [13] [µg/mL]	Inhibition [14] [µg/mL]	Inhibition [15] [µg/mL]	Inhibition [16] [µg/mL]	Ratio [20]	further results
Clc1ccc(C2COC(Cn3ccnc3)(c3ccccc3)O2)cc1 (centres undefined)	100	10	<1	100	>100	100	100	<1	10	1	10	1	1	<1	100		Ratio [11]: 0
Clc1ccc(C2(Cn3ccnc3)OCC(CCc3ccccc3)O2)c(Cl)c1 (centres undefined)	10	<1	<1	10	100		10	<1	<1		<1	<1	<1	<1	100		Ratio [17]: 0; Inhibition [18]: 100 µg/mL
Clc1ccc(CCC2COC(Cn3ccnc3)(c3ccc(Cl)cc3Cl)O2)cc1 (centres undefined)	10	<1	1	10	10	100	10	1	1		10	<1	<1	<1	100	2	Ratio [19]: 0
Fc1ccc(C2COC(Cn3ccnc3)(c3ccc(Br)cc3)O2)cc1 (centres undefined)	<1	10	<1	100	100	100	100	<1	10	0.5	<1	<1	10	<1	100	2	
Clc1ccc(COC(Cn2ccnc2)c2ccc(Cl)cc2Cl)c(Cl)c1 (centres undefined) [MICONAZOLE]	>100	1	<1	100	10	100	10	1	1		10	<1	<1	<1	10		Ratio [21]: 0; Ratio [22]: 0.31
